Screening results as filed in PubChem BioAssay.
This is a sample that favours compounds with a hit; in the whole collection about 1.4% have one here.
DTT redox prof: compounds producing H2O2 with reducing agent – biochemical, NIH compound library profiling, artefact control for MLSCN library redox annotation, primary screen; DTT-dependent redox cycling H2O2, phenol red/HRP absorbance; 100% = 100 µM peroxide control, 0% = buffer; activation, % at 10 µM; 200,000 compounds, 0.03% hits; AID 878;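 active = activation of at least 50% relative to the plate's high and low controls in the primary single-dose screen; inactive = activation below 50%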;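 also: compound incubated with DTT at 0.8 mM final as the reducing agent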
Apaf-1 inh: blocks human Apaf-1 apoptosome activity. 330,000 compounds, 0.71% hits. inhibition, % at 20 µM. reconstituted apoptosome caspase-3 activity, DEVD-Rh110 fluorescence; active = inhibition of at least 40% at 20 µM
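System: Apoptosome proteins | Medium: Hepes pH 7.5 with detergent and BSA | Also added: Cytochrome c trigger plus (Z-DEVD)2-Rh110 caspase-3 substrate | Incubation: 30 min compound preincubation, 50 min activation, room temperature | Detection: Rhodamine 110 fluorescence at Ex 480/Em 540 nm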
GSTO1 counter: GSTO1 inhibition, counter-screen for RBBP9 inhibitors; recombinant GSTO1, activity-based probe fluorescence polarization; inhibition, % at 5.96 µM; 300,000 compounds, 1.1% hits; P78417;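 active = inhibition above the campaign mean inhibition plus 3 SD, cut at about 35% in these data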
HKDC1 inh: inhibitors of human hexokinase HKDC1; Q2TB90; recombinant HKDC1, G6PDH/diaphorase resazurin coupled fluorescence; inhibition, % at 20 µM; 340,000 compounds, 0.16% hits; AID 493160;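 active = inhibition above about 35% when tested at 20 µM, limit read from the data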
Target sequence (Q2TB90 whole entry, looked up): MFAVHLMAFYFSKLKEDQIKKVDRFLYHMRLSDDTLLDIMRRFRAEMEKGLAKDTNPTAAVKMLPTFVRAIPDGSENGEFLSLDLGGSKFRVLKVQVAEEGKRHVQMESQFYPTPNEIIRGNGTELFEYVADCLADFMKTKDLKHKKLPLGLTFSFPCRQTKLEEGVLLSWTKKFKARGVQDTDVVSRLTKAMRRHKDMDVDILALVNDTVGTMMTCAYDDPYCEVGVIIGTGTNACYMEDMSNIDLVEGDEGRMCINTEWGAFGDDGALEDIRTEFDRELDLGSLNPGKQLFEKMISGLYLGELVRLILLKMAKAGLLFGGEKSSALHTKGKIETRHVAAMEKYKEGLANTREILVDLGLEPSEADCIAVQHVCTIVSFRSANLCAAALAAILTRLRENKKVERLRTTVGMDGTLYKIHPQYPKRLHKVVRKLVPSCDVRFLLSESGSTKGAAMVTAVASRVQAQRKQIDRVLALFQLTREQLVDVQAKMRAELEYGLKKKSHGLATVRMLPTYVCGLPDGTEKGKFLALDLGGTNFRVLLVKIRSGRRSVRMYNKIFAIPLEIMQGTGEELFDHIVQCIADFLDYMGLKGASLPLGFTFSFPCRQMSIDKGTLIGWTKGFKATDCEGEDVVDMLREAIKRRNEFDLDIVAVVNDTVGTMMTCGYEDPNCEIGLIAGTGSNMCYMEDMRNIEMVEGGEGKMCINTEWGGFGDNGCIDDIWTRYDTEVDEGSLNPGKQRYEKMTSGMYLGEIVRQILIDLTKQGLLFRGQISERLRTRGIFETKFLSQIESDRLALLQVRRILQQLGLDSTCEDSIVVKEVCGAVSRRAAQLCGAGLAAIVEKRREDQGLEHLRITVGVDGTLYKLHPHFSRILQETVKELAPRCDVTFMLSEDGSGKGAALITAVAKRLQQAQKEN
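Test system: recombinant HKDC1 (HK5) hexokinase enzyme, produced in-house / Doses: 20 µM test compound, 1% DMSO / Timing: 90 min, room temperature / Detection: G6PDH/diaphorase-coupled fluorescence, 1 mM NADP, 100 µM resazurin, 525/613 nm / Control set: DMSO wells with and without enzyme mix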
UBC9 SUMO inh: SUMOylation inhibition; AID 2006; inhibition, % at 35 µM; HTRF SUMOylation assay, SAE1/SAE2 + UBC9, in vitro; P63279; 290,000 compounds, 0.36% hits; in the data active = inhibition above about 50%, passing the limit was not always enough
Apaf-1 inh conf2: Apaf-1 inhibition, single-dose confirmed | inhibition, % at 20 µM | 1,800 compounds, 25% hits | AID 504614 | reconstituted apoptosome, caspase-3 DEVD-Rh110 fluorescence | shares compounds with Apaf-1 inh;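 active = mean inhibition of at least 40% at 20 µM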
Rh110 interf inh: Rh110 signal interference in Apaf-1 inhibitor counter-screen; 1,800 tested, under 10 active; Rh110 fluorescence interference, quenched caspase reaction; shares compounds with Apaf-1 inh; activation (fluorescence interference), % at 20 µM; AID 504615;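 active = signal rise of 40% or more at 20 µM, treated as a fluorescence artifact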
Fluor interf inh: Apaf-1 inhibitor counter-screen fluorescence artifact. shares compounds with Apaf-1 inh. fluorescence interference counterscreen, Apaf-1 assay format. IC50, µM. 460 tested, under 10 active; call rule not given here
HKDC1 act conf2: HKDC1 (human) activation, single-dose confirmed; shares compounds with HKDC1 inh; inhibition, % at 20 µM; 740 compounds, 14% hits; recombinant HKDC1, G6PDH/diaphorase resazurin fluorescence; hits give low values;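 active = inhibition at or below a set negative limit, negative inhibition meaning the enzyme was activated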
Hits are given with their value; n = inactive; x = no result shown; ! = not active in a repeat.

SMILES | DTT redox prof | Apaf-1 inh | GSTO1 counter | HKDC1 inh | UBC9 SUMO inh | Apaf-1 inh conf2 | Rh110 interf inh | HKDC1 act conf2 | others
CC(=O)C1=C(c2cccc([N+](=O)[O-])c2)N(C(C)=O)n2c(C)nnc2S1 | n | 44 | n | n | n | n | n | -387
CC1(C)CC2(CC(c3ccc(F)cc3)c3ccc(O)cc3O2)NC(=S)N1 (configuration not stated) | x | n | n | n | n | x | x | x
Oc1ccc(/C=N/Nc2ccnc3cc(Cl)ccc23)c(O)c1O | x | n | n | 37 | n | x | x | n
CN(C)c1ccc(C(=S)N2CCCC2)cc1Br | x | n | n | n | n | x | x | x
O=C(CSc1n[nH]c(-c2ccco2)n1)Nc1ccccc1 | x | n | n | n | x | x | x | x
COc1cccc(S(=O)(=O)Nc2ccc(C(=O)N3CCCCCC3)cc2)c1 | n | n | n | n | n | x | x | x
CC1CCCC(NC(=O)CN2C(=O)c3cccnc3Oc3ccc(Cl)cc32)C1C (configuration not stated) | x | n | n | n | n | x | x | x
Cc1cccc(-c2noc(C(C)NC(=O)c3ccco3)n2)c1 (configuration not stated) | x | n | n | n | n | x | x | x
Cc1nn(Cc2ccc(Cl)cc2Cl)c(C)c1NC(=O)c1nn(C)cc1Cl | n | n | n | n | n | x | x | x
Cc1cc(Oc2ccc(C(C)(C)C)cc2)nc(N2CCOCC2)n1 | n | n | n | n | n | x | x | -37
O=C1C=CC2(C=C1)O[C@H](Cc1ccccc1)[C@@H](Cc1ccccc1)O2 | x | x | x | 38 | x | x | x | n
CC(C)CN(CCCNC(=O)CN1N=C(c2ccc(Cl)cc2)CCC1=O)CC(C)C | x | n | n | n | n | x | x | x
COc1ccc(/C=C2\SC(=O)N(CC(=O)NCCC(C)C)C2=O)cc1OC | x | n | n | n | n | x | x | x
O=C(O)COc1ccc(/C=N/n2c(COc3ccccc3)nc3ccccc3c2=O)cc1 | n | n | n | n | n | x | x | x
CN1CCN(c2nc(-c3ccc(C(C)(C)C)cc3)nc3ccccc23)CC1 | x | 43 | n | n | n | n | n | x
CCOc1ccc(CNC2CCCc3ccccc32)cc1 (configuration not stated) | n | n | n | n | n | x | x | x
CCOC(=O)C(C(=O)OCC)c1cc(Br)c2noc3c2c1C(=O)c1ccccc1-3 | n | 89 | n | 54 | 87 | 74 | n | n | Fluor interf inh=n
COc1ccc(NS(=O)(=O)c2cccc(C(=O)NCC(c3ccccc3)N(C)C)c2)cc1 (configuration not stated) | x | n | n | n | x | x | x | x
NC1(C#Cc2ccc3oc(=O)c(-n4cc(-c5ccsc5)nn4)cc3c2)CCCCC1 | x | 48 | x | n | x | n | n | x
O=C1c2[nH]nc(-c3ccccc3O)c2C(c2ccc(F)cc2)N1Cc1ccco1 (configuration not stated) | n | n | n | n | n | x | x | x
COc1cccc(C(=O)NCC(c2ccco2)N2CCc3ccccc3C2)c1 (configuration not stated) | x | n | n | n | x | x | x | n
COc1ccc(N(C(=O)c2cnccn2)C(C(=O)NC2CCCCC2)c2ccc(Cl)cc2)cc1 (configuration not stated) | n | n | n | n | x | x | x | x
NC(=NCCCCCCN=C(N)/N=C(\N)Nc1ccc(Cl)cc1)/N=C(\N)Nc1ccc(Cl)cc1 | x | 79 | n | 53! | n | n | n | n
O=C1/C(=C\c2ccc(-c3ccccc3[N+](=O)[O-])o2)C(c2ccccc2)=NN1c1ccccc1 | n | 44 | n | 42 | n | n | n | n
Cc1ccc(C)c(S(=O)(=O)N(C)C2CCS(=O)(=O)C2)c1 (configuration not stated) | x | n | n | n | x | x | x | x
SMILES | DTT redox prof | Apaf-1 inh | GSTO1 counter | HKDC1 inh | UBC9 SUMO inh | Apaf-1 inh conf2 | Rh110 interf inh | HKDC1 act conf2 | others
COc1ccc(C[C@@H]2OC3(C=CC(=O)C=C3)O[C@H]2Cc2ccc(OC)cc2)cc1 | x | x | x | n | x | x | x | x
COc1cc2c(C#N)c(N3CCc4ccccc4C3)nc(N)c2c(N)n1 | n | 94 | n | 41 | n | n | n | n
Cc1ccc(NC(=O)CN2C(=O)S/C(=C/c3ccc(-c4cc(C(=O)O)ccc4C)o3)C2=O)cc1C | n | 42 | n | 43 | 84 | n | n | n
O=S(=O)(Nc1cc(Sc2cccc3cccnc23)c(O)c2ccccc12)c1ccccc1 | n | x | x | x | n | x | x | x
CC1=NN(C(N)=S)C(=O)C1N=Nc1ccccc1C(=O)O (configuration not stated) | x | n | n | n | n | x | x | x
NC(=O)[C@H]1CC2(CC(c3cccc(NC(=O)[C@H]4CCC(=O)N4)c3)=NO2)CN1C(=O)c1ccccc1 (some centres not stated) | x | n | n | 39 | n | x | x | n
COCc1cc(SC2CCCCC2)nc(C)n1 | n | n | n | 46 | n | x | x | n
O=C(O)c1ccc2nc(-c3ccccc3)c(-c3ccccc3)nc2c1 | n | n | n | n | n | x | x | x
Clc1ccc(N=c2ssnc2Cl)nc1 | n | 55 | n | n | n | 67 | n | -80 | Fluor interf inh=n
CC(=O)Nc1ccc2cc3ccc(NC(C)=O)cc3nc2c1 | x | x | n | 43 | n | x | x | n
CCc1ccc(S(=O)(=O)Nc2cc(SCC(=O)O)c(O)c3ccccc23)cc1 | n | 71 | 84 | 54 | 101 | n | n | n
COc1ccc(C2=CC3=C(Br)C(=O)C(C)(O)C(=O)C3=CO2)cc1 (configuration not stated) | x | n | n | n | n | x | x | n
O=C(NCCC1CCCCN1S(=O)(=O)c1ccc(Cl)cc1)C(=O)NCCN1CCOCC1 (configuration not stated) | x | n | n | n | x | x | x | x
CCC1=NN2C(=N)/C(=C\c3ccc(OCc4cc(=O)n5nc(CC)sc5n4)c(OC)c3)C(=O)N=C2S1 | n | x | x | n | n | x | x | n
O=C(NNc1ccccc1[N+](=O)[O-])Nc1ccc(Cl)c(Cl)c1 | x | n | n | n | n | x | x | x
CC(=O)N1c2ccc(Cl)cc2C2C=CCC2C1c1cccc2ccccc12 (configuration not stated) | n | x | n | 42 | n | x | x | n
Cc1cc(C)nc(-n2nc(C)cc2NC(=O)CN2CCc3ccccc3C2)n1 | n | 54 | n | n | n | n | n | x
COc1cccc2c1C(=O)C=C(C)C2=O | n | 56 | 40 | n | n | 65 | n | n | Fluor interf inh=n
O=C(CSc1nc2[nH]ncc2c(=O)n1-c1ccccc1)c1ccc2c(c1)OCCO2 | n | n | n | n | n | x | x | x
CCCCn1c(N)c(N(CCOC)C(=O)CN2C(=O)c3ccccc3C2=O)c(=O)[nH]c1=O | x | n | n | n | n | x | x | x
Cc1ccc(-n2ncc(Cl)c2C(=O)NC2CC2)cc1 | n | n | n | n | n | x | x | x
CCOC(=O)c1cc(-c2ccc(/C=C3/C(=O)N(c4ccc(C(=O)O)cc4)N=C3C)o2)ccc1Cl | x | 50 | n | 43 | n | n | n | n
